By IC50 is commonly meant the concentration needed to halve the response being measured.

The record followed here is ChEMBL document CHEMBL3877241 (J Med Chem, 2016).

A short description of test [1]: Antiproliferative activity against human MDA-MB-231 cells after 72 hrs by MTT assay. It is filed as functional, cell-based. Particulars: MDA-MB-231, 72 h.
The target of test [2] is T1, Tyrosine-protein kinase JAK2 (Homo sapiens, UniProt O60674). The test can be described thus: Inhibition of JAK2 (unknown origin).
Test [3] in a line: Antiproliferative activity against human HCT116 cells after 72 hrs by MTT assay. It is filed as functional, cell-based. The conditions noted are these: HCT-116, 72 h. An outline of the steps: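 MTT viability after 72 h exposure. Cells seeded at 2500/well and left 24 h before compound addition; DMSO at 0.5% v/v final. MTT added in FBS-free medium for 3 h at 37 °C, formazan dissolved in DMSO, absorbance read at 570 nm. IC50 from a sigmoidal fit of % viability vs log concentration; triplicates on separate occasions using two different stock solutions.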
(In general: Formazan colour is commonly taken as a measure of viable cells.)

Test [4] addresses T2, Protein deacetylase HDAC6 (Homo sapiens, UniProt Q9UBN7).
T2 sequence (Q9UBN7 whole entry): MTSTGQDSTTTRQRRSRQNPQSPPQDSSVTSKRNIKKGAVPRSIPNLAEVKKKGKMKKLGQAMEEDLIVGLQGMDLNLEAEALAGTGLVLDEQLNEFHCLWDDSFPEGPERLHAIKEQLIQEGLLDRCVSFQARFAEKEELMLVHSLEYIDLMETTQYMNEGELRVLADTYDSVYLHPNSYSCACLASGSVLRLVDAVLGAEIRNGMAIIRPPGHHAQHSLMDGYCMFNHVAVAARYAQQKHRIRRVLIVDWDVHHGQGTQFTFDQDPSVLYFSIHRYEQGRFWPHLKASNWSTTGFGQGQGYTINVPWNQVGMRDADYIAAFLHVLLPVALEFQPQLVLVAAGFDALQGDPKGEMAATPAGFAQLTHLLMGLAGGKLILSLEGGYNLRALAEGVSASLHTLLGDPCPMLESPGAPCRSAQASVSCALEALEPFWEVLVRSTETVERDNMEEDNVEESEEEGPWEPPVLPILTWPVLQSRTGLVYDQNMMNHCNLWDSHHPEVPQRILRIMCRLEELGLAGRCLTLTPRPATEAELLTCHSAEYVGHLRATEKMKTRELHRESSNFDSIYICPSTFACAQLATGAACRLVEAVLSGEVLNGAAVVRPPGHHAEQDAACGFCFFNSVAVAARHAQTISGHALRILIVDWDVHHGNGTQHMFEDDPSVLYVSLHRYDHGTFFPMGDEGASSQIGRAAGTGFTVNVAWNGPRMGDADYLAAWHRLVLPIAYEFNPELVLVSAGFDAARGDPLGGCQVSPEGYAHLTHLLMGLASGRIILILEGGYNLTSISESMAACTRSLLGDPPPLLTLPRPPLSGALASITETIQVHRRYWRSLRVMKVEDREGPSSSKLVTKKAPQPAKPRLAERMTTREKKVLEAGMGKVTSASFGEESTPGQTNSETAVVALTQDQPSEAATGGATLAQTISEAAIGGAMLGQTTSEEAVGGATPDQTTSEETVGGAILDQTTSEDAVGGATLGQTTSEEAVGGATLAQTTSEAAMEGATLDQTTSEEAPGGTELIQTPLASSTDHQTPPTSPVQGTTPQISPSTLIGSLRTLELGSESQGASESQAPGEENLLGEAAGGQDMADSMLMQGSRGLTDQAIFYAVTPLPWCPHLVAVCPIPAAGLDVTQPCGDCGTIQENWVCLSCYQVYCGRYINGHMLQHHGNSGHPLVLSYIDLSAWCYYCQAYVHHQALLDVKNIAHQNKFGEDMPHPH
The test can be described thus: Inhibition of full length human recombinant N-terminal GST-tagged HDAC6 (1 to 1215 residues) expressed in sf9 cells preincubated with enzyme followed by fluorogenic Arg-His-Lys-Lys(Ac)-AMC substrate addition measured after 2 hrs by fluorescence assay.

Test [5] in a line: Antiproliferative activity against human HL60 cells. It is filed as functional, cell-based. Particulars: HL-60.
A short description of test [6]: Antiproliferative activity against human OPM2 cells after 48 hrs by CellTiter-Glo assay. It is filed as functional, cell-based. Particulars: OPM-2, 48 h. An outline of the steps: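 OPM2 grown in RPMI 1640 with 10% FBS and penicillin/streptomycin at 37 °C, 5% CO2. Treated at 25,000 cells/well in triplicate for 48 h. Viability read by CellTiter-Glo luminescence. IC50 taken from a sigmoidal fit of % viability vs log concentration.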
(In ATP-based viability assays light output follows the ATP content of the culture.)

The next test concerns the target Histone deacetylase 1 (Homo sapiens, UniProt Q13547). Briefly: Inhibition of full length human recombinant C-terminal FLAG/His-tagged HDAC1 (1 to 482 residues) expressed in sf21 cells preincubated with enzyme followed by fluorogenic Arg-His-Lys-Lys(Ac)-AMC substrate addition measured after 2 hrs by fluorescence assay.
A short description of test [7]: Antiproliferative activity against human Jurkat cells. It is filed as functional, cell-based.
For test [8], the target named is T1, Tyrosine-protein kinase JAK2. Briefly: Inhibition of JAK2 (unknown origin) preincubated for 20 mins followed by [33P]ATP addition measured after 120 mins by Hotspot assay.
Test [9] is described as follows: Antiproliferative activity against human PC3 cells after 72 hrs by MTT assay. It is filed as functional, cell-based. The conditions noted are these: PC-3, 72 h.
The nature of a further test: cells. It is filed as functional, cell-based. The conditions noted are these: Homo sapiens, HEL 92.1.7, 36 h.
Test [10] in a line: Antiproliferative activity against human MCF7 cells after 72 hrs by MTT assay. It is filed as functional, cell-based. Particulars: MCF7, 72 h.

T1 sequence (O60674 whole entry): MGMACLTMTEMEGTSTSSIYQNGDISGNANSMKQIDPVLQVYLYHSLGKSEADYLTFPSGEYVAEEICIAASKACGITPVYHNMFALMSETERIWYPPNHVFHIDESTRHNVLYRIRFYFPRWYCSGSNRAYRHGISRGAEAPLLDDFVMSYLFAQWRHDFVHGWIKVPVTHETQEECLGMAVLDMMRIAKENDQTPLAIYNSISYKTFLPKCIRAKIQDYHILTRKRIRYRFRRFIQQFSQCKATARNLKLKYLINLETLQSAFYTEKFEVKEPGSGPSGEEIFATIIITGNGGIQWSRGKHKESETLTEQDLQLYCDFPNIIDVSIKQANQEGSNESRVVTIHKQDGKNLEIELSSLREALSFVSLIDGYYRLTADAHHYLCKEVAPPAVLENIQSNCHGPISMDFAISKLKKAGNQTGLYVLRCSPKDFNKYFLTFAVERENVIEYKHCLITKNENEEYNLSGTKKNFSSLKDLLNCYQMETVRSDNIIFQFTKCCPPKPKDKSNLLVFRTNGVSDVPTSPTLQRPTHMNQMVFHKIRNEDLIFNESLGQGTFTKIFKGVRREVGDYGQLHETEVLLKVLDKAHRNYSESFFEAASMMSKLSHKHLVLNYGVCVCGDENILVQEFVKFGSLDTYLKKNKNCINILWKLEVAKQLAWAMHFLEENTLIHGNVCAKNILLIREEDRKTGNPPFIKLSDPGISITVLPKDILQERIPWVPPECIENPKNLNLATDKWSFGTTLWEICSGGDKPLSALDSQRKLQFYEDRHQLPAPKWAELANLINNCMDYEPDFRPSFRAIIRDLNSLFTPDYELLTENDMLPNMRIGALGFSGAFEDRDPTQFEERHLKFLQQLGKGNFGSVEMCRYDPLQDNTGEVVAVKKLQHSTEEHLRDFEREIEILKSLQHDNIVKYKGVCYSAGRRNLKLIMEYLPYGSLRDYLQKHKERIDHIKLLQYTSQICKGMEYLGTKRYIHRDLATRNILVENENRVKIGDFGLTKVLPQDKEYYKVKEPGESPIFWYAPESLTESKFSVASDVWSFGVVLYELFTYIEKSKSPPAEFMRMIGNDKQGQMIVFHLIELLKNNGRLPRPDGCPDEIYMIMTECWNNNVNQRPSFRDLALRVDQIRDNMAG
Histone deacetylase 1, sequence (Q13547 whole entry, the tested form may be a part): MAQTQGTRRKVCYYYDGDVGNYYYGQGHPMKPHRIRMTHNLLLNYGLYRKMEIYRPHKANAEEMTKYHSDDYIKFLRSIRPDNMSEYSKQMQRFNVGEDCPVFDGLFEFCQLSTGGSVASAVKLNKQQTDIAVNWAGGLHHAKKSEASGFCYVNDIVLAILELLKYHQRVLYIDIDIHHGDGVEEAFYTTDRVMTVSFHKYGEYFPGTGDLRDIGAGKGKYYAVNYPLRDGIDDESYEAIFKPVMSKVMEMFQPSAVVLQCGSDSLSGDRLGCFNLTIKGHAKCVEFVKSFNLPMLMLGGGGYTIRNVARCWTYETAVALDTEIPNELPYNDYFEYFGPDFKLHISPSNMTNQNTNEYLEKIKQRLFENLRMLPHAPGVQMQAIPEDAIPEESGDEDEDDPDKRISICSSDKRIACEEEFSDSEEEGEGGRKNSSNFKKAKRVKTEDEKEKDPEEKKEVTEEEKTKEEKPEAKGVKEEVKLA

Take `O=C(O)c1cccc(NCCOc2ccc3cc2COC/C=C/COCc2cccc(c2)-c2ccnc(n2)N3)c1`: the IC50 in [1] was 21.4 µM; in test [2], below 0.039 µM; in [3] it was 59.2 µM; in test [4] it was 53 µM.

For `O=C(CCCCCCC(=O)Nc1ccccc1)NO` [VORINOSTAT], the IC50 in test [5] came out at 2.28 µM; in [6], 2.91 µM; in test [3] it was 1.85 µM.

`O=C(CCCCCOc1ccc2cc1COC/C=C/COCc1cccc(c1)-c1ccnc(n1)N2)NO`: the 50% inhibitory concentration (IC50) in [5] is above 4 µM; at Histone deacetylase 1, 4.07 µM; in test [7], 2.9 µM; in test [1], 8.07 µM; in [8], 0.0043 µM; in [9], 8.11 µM. The concentration for half-maximal inhibition (IC50) in “cells” is above 2 µM; in test [3] it was 2.56 µM; in test [4], 0.028 µM; in test [10] it was 4.81 µM.

Turning to `O=C(CCCCCCC(=O)Nc1ccc(NCCOc2ccc3cc2COC/C=C/COCc2cccc(c2)-c2ccnc(n2)N3)cc1)NO`, the half-inhibitory concentration (IC50) was above 4 µM in [5]; above 4 µM in test [7]; 3.43 µM in [1]; 0.03 µM in test [8]; above 100 µM in test [9]; above 2 µM in “cells”. In addition, the IC50 in test [4] was determined as 0.0023 µM.

As for `CN1CCc2c(c3ccccc3n2Cc2ccc(C(=O)NO)cc2)C1` [TUBASTATIN A], the IC50 was above 4 µM in test [5]; above 4 µM in test [7]; 10.4 µM in test [1]; 8.6 µM in [9]; above 2 µM in the test “cells”; 2 µM in [3]. The same compound displayed an IC50 in test [10] of 3.7 µM.

In the case of `O=C(O)CCCCOc1ccc2cc1COC/C=C/COCc1cccc(c1)-c1ccnc(n1)N2`, the results for the IC50 in [1], in test [2] and in test [3] were 25.9 µM, below 0.039 µM and 36 µM, respectively.

For the compound `O=C(O)c1ccc(OCCOc2ccc3cc2COC/C=C/COCc2cccc(c2)-c2ccnc(n2)N3)cc1`, the half-maximal inhibitory concentration (IC50) in test [1] is 54.2 µM; in [2], below 0.039 µM; in [3] it was 29.7 µM; in test [4], above 100 µM.

Regarding `O=C(O)c1ccc(NCCOc2ccc3cc2COC/C=C/COCc2cccc(c2)-c2ccnc(n2)N3)cc1`, the 50% inhibitory concentration (IC50) was 46 µM in test [1], below 0.039 µM in test [8] and 64 µM in [4].

As for `O=C(NO)c1ccc(OCCOc2ccc3cc2COC/C=C/COCc2cccc(c2)-c2ccnc(n2)N3)cc1`, the figures for the IC50 in [8], in [9] and in test [4] were 0.00127 µM, 1.6 µM and 0.066 µM, respectively.

For `O=C(O)C1CCN(CCOc2ccc3cc2COC/C=C/COCc2cccc(c2)-c2ccnc(n2)N3)CC1`, the IC50 is 10.7 µM in [1], below 0.039 µM in [2], 8.2 µM in test [3] and above 100 µM in test [4].

As for `O=C(O)CCCCCOc1ccc2cc1COC/C=C/COCc1cccc(c1)-c1ccnc(n1)N2`, the IC50 in test [1] was 19.9 µM; in [2] it was below 0.039 µM; in [3] it was 41 µM; in test [4], 45 µM.

Turning to `O=C(O)CCCCCCC(=O)Nc1ccc(NCCOc2ccc3cc2COC/C=C/COCc2cccc(c2)-c2ccnc(n2)N3)cc1`, the IC50 is 0.00231 µM in [8], 2.7 µM in [3] and 2.6 µM in test [4].

On to `O=C(NO)c1cccc(NCCOc2ccc3cc2COC/C=C/COCc2cccc(c2)-c2ccnc(n2)N3)c1`, for which the concentration for half-maximal inhibition (IC50) in test [1] is above 50 µM; in [8], 0.009 µM; in [9], above 100 µM; in test [3] it was 2.01 µM; in test [4], 2.9 µM.

Consider `O=C(CCCOc1ccc2cc1COC/C=C/COCc1cccc(c1)-c1ccnc(n1)N2)NO`, for which the half-inhibitory concentration (IC50) at Histone deacetylase 1 is 2.4 µM; in test [1], 5.91 µM; in test [9], 4.61 µM; in test [3], 3.64 µM; in test [4], 0.51 µM; in [10] it was 2.78 µM.

On to `O=C(NO)c1ccc(NCCOc2ccc3cc2COC/C=C/COCc2cccc(c2)-c2ccnc(n2)N3)cc1`, for which the IC50 turned out to be 8.69 µM in test [1]; 0.00171 µM in [8]; 4.58 µM in test [9]; 3.2 µM in test [3]; 0.395 µM in test [4]; 3.84 µM in [10].

As to `O=C(NO)C1CCN(CCOc2ccc3cc2COC/C=C/COCc2cccc(c2)-c2ccnc(n2)N3)CC1`, the IC50 in test [1] worked out at 3.41 µM; in test [8] it was 0.00097 µM; in test [9] it was 2.79 µM; in test [3] it was 1.2 µM; in test [4] it was 0.899 µM; in test [10], 1.68 µM.

`O=C(O)CCCCCCCOc1ccc2cc1COC/C=C/COCc1cccc(c1)-c1ccnc(n1)N2`: the concentration for half-maximal inhibition (IC50) is 17.1 µM in test [1]; below 0.039 µM in [2]; 22.8 µM in test [9]; 8.04 µM in test [3]; 10 µM in test [4]; 27.7 µM in [10].

`O=C(CCCCOc1ccc2cc1COC/C=C/COCc1cccc(c1)-c1ccnc(n1)N2)NO`: the IC50 at Histone deacetylase 1 is 3.09 µM; in test [1], 12.7 µM; in test [8], 0.00245 µM; in [9] it was 10.1 µM; in [3] it was 1.41 µM; in [4] it was 0.107 µM. The same compound displayed a half-inhibitory concentration (IC50) in test [10] of 7.87 µM.

Consider `O=C(O)CCCCCCOc1ccc2cc1COC/C=C/COCc1cccc(c1)-c1ccnc(n1)N2`, for which the half-inhibitory concentration (IC50) came out at 12 µM in test [1]; 0.00257 µM in [8]; 8.76 µM in test [9]; 6.06 µM in [3]; 2.8 µM in [4]; 20 µM in test [10].

For the compound `O=C(CCCCCC(=O)Nc1ccc(NCCOc2ccc3cc2COC/C=C/COCc2cccc(c2)-c2ccnc(n2)N3)cc1)NO`, the IC50 in [5] is above 4 µM; in [7], above 4 µM; in test [8], 0.0069 µM; in test [9], above 100 µM; in “cells” it was above 2 µM; in test [4], 0.0025 µM.

On to `O=C(O)CCCOc1ccc2cc1COC/C=C/COCc1cccc(c1)-c1ccnc(n1)N2`, for which the IC50 in test [1] is 53.5 µM; in [8], 0.047 µM; in test [3] it was 124 µM.
